In ChEMBL document CHEMBL4689842, “EUbOPEN Chemogenomics Library wave 1” (2021):

Test system: HEK-293T
Assay: Multiplex assay against HEK293T;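 on Population Tubulin-Different-Phenotype (%): share of the cells with healthy nuclei that show this phenotype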
Format: toxicity, cell-based
Settings: human
In short: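 Hoechst33342, BioTracker Green Microtubule Cytoskeleton Dye, MitoTracker Red and Annexin V Alexa Fluor 680 were added to live cells at seeding, and imaging on a CQ1 microscope at 37°C and 5% CO2 followed compound addition. Gating by CellPathfinder machine learning separated cells into Hoechst high-intensity objects or normal cells, then normal cells into healthy, pyknosed or fragmented nuclei, then pyknosed cells into mitotic or apoptotic. Per cents of healthy-nucleus cells are reported for the tubulin, mitochondrial-mass and membrane-permeability phenotypes.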

[1] = 12 h, 1 µM, compound concentration 1 uM, replicate 1
[2] = 12 h, 1 µM, compound concentration 1 uM, replicate 2
[3] = 12 h, 10 µM, compound concentration 10 uM, replicate 1
[4] = 12 h, 10 µM, compound concentration 10 uM, replicate 2
[5] = 24 h, 1 µM, compound concentration 1 uM, replicate 1
[6] = 24 h, 1 µM, compound concentration 1 uM, replicate 2
[7] = 24 h, 10 µM, compound concentration 10 uM, replicate 1
[8] = 24 h, 10 µM, compound concentration 10 uM, replicate 2

CCOc1cc2ncc(C#N)c(Nc3ccc(OCc4cccc(F)c4)c(Cl)c3)c2cc1NC(=O)/C=C/CN(C)C [HKI-357]
Population Apoptotic (%) [1]: 18% | Population Fragmented Nuclei (%) [1]: 19% | Population Healthy Nuclei (%) [1]: 59% | Population Hoechst High Intensity Objects (%) [1]: 13% | Population Membrane Permeable-Phenotype (%) [1]: 4% | Population Mitochondria Different-Phenotype (%) [1]: 8% | Population Mitotic Cells (%) [1]: 81% | Population Normal (%) [1]: 86% | Population Pyknosed Nuclei (%) [1]: 21% | Population Tubulin-Different-Phenotype (%) [1]: 4% | Total Cell Count [1]: 555 | Population Apoptotic (%) [2]: 10% | Population Fragmented Nuclei (%) [2]: 7% | Population Healthy Nuclei (%) [2]: 87% | Population Hoechst High Intensity Objects (%) [2]: 1% | Population Membrane Permeable-Phenotype (%) [2]: 1% | Population Mitochondria Different-Phenotype (%) [2]: 10% | Population Mitotic Cells (%) [2]: 89% | Population Normal (%) [2]: 98% | Population Pyknosed Nuclei (%) [2]: 5% | Population Tubulin-Different-Phenotype (%) [2]: 7% | Total Cell Count [2]: 1619 | Population Apoptotic (%) [3]: 31% | Population Fragmented Nuclei (%) [3]: 13% | Population Healthy Nuclei (%) [3]: 50% | Population Hoechst High Intensity Objects (%) [3]: 10% | Population Membrane Permeable-Phenotype (%) [3]: 19% | Population Mitochondria Different-Phenotype (%) [3]: 16% | Population Mitotic Cells (%) [3]: 68% | Population Normal (%) [3]: 89% | Population Pyknosed Nuclei (%) [3]: 35% | Population Tubulin-Different-Phenotype (%) [3]: 61% | Total Cell Count [3]: 591 | Population Apoptotic (%) [4]: 14% | Population Fragmented Nuclei (%) [4]: 3% | Population Healthy Nuclei (%) [4]: 83% | Population Hoechst High Intensity Objects (%) [4]: 2% | Population Membrane Permeable-Phenotype (%) [4]: 11% | Population Mitochondria Different-Phenotype (%) [4]: 23% | Population Mitotic Cells (%) [4]: 85% | Population Normal (%) [4]: 97% | Population Pyknosed Nuclei (%) [4]: 12% | Population Tubulin-Different-Phenotype (%) [4]: 78% | Total Cell Count [4]: 1328 | Population Apoptotic (%) [5]: 31% | Population Fragmented Nuclei (%) [5]: 14% | Population Healthy Nuclei (%) [5]: 74% | Population Hoechst High Intensity Objects (%) [5]: 8% | Population Membrane Permeable-Phenotype (%) [5]: 7% | Population Mitochondria Different-Phenotype (%) [5]: 5% | Population Mitotic Cells (%) [5]: 68% | Population Normal (%) [5]: 91% | Population Pyknosed Nuclei (%) [5]: 11% | Population Tubulin-Different-Phenotype (%) [5]: 9% | Total Cell Count [5]: 612 | Population Apoptotic (%) [6]: 4% | Population Fragmented Nuclei (%) [6]: 26% | Population Healthy Nuclei (%) [6]: 71% | Population Hoechst High Intensity Objects (%) [6]: 2% | Population Membrane Permeable-Phenotype (%) [6]: 4% | Population Mitochondria Different-Phenotype (%) [6]: 2% | Population Mitotic Cells (%) [6]: 96% | Population Normal (%) [6]: 97% | Population Pyknosed Nuclei (%) [6]: 1% | Population Tubulin-Different-Phenotype (%) [6]: 8% | Total Cell Count [6]: 2811 | Population Apoptotic (%) [7]: 28% | Population Fragmented Nuclei (%) [7]: 12% | Population Healthy Nuclei (%) [7]: 59% | Population Hoechst High Intensity Objects (%) [7]: 8% | Population Membrane Permeable-Phenotype (%) [7]: 10% | Population Mitochondria Different-Phenotype (%) [7]: 17% | Population Mitotic Cells (%) [7]: 71% | Population Normal (%) [7]: 91% | Population Pyknosed Nuclei (%) [7]: 28% | Population Tubulin-Different-Phenotype (%) [7]: 72% | Total Cell Count [7]: 592 | Population Apoptotic (%) [8]: 11% | Population Fragmented Nuclei (%) [8]: 11% | Population Healthy Nuclei (%) [8]: 81% | Population Hoechst High Intensity Objects (%) [8]: 3% | Population Membrane Permeable-Phenotype (%) [8]: 12% | Population Mitochondria Different-Phenotype (%) [8]: 9% | Population Mitotic Cells (%) [8]: 88% | Population Normal (%) [8]: 96% | Population Pyknosed Nuclei (%) [8]: 6% | Population Tubulin-Different-Phenotype (%) [8]: 70% | Total Cell Count [8]: 1894

CN(C)CCOc1ccc(-c2nc(-c3ccncc3)c(-c3ccc4c(c3)CC/C4=N\O)[nH]2)cc1 [SB590885]
Population Apoptotic (%) [1]: 25% | Population Fragmented Nuclei (%) [1]: 15% | Population Healthy Nuclei (%) [1]: 65% | Population Hoechst High Intensity Objects (%) [1]: 22% | Population Membrane Permeable-Phenotype (%) [1]: 30% | Population Mitochondria Different-Phenotype (%) [1]: 8% | Population Mitotic Cells (%) [1]: 74% | Population Normal (%) [1]: 77% | Population Pyknosed Nuclei (%) [1]: 18% | Population Tubulin-Different-Phenotype (%) [1]: 44% | Total Cell Count [1]: 678 | Population Apoptotic (%) [2]: 17% | Population Fragmented Nuclei (%) [2]: 2% | Population Healthy Nuclei (%) [2]: 88% | Population Hoechst High Intensity Objects (%) [2]: 12% | Population Membrane Permeable-Phenotype (%) [2]: 12% | Population Mitochondria Different-Phenotype (%) [2]: 23% | Population Mitotic Cells (%) [2]: 82% | Population Normal (%) [2]: 87% | Population Pyknosed Nuclei (%) [2]: 8% | Population Tubulin-Different-Phenotype (%) [2]: 76% | Total Cell Count [2]: 1120 | Population Apoptotic (%) [3]: 28% | Population Fragmented Nuclei (%) [3]: 12% | Population Healthy Nuclei (%) [3]: 69% | Population Hoechst High Intensity Objects (%) [3]: 9% | Population Membrane Permeable-Phenotype (%) [3]: 4% | Population Mitochondria Different-Phenotype (%) [3]: 8% | Population Mitotic Cells (%) [3]: 71% | Population Normal (%) [3]: 90% | Population Pyknosed Nuclei (%) [3]: 18% | Population Tubulin-Different-Phenotype (%) [3]: 5% | Total Cell Count [3]: 676 | Population Apoptotic (%) [4]: 8% | Population Fragmented Nuclei (%) [4]: 7% | Population Healthy Nuclei (%) [4]: 87% | Population Hoechst High Intensity Objects (%) [4]: 1% | Population Membrane Permeable-Phenotype (%) [4]: 3% | Population Mitotic Cells (%) [4]: 91% | Population Normal (%) [4]: 98% | Population Pyknosed Nuclei (%) [4]: 4% | Population Tubulin-Different-Phenotype (%) [4]: 9% | Total Cell Count [4]: 1929 | Population Apoptotic (%) [5]: 24% | Population Fragmented Nuclei (%) [5]: 15% | Population Healthy Nuclei (%) [5]: 69% | Population Hoechst High Intensity Objects (%) [5]: 24% | Population Membrane Permeable-Phenotype (%) [5]: 23% | Population Mitochondria Different-Phenotype (%) [5]: 14% | Population Mitotic Cells (%) [5]: 75% | Population Normal (%) [5]: 75% | Population Pyknosed Nuclei (%) [5]: 15% | Population Tubulin-Different-Phenotype (%) [5]: 48% | Total Cell Count [5]: 670 | Population Apoptotic (%) [6]: 10% | Population Fragmented Nuclei (%) [6]: 6% | Population Healthy Nuclei (%) [6]: 86% | Population Hoechst High Intensity Objects (%) [6]: 18% | Population Membrane Permeable-Phenotype (%) [6]: 27% | Population Mitochondria Different-Phenotype (%) [6]: 7% | Population Mitotic Cells (%) [6]: 89% | Population Normal (%) [6]: 81% | Population Pyknosed Nuclei (%) [6]: 6% | Population Tubulin-Different-Phenotype (%) [6]: 65% | Total Cell Count [6]: 1437 | Population Apoptotic (%) [7]: 20% | Population Fragmented Nuclei (%) [7]: 9% | Population Healthy Nuclei (%) [7]: 85% | Population Hoechst High Intensity Objects (%) [7]: 5% | Population Membrane Permeable-Phenotype (%) [7]: 10% | Population Mitochondria Different-Phenotype (%) [7]: 5% | Population Mitotic Cells (%) [7]: 79% | Population Normal (%) [7]: 94% | Population Pyknosed Nuclei (%) [7]: 5% | Population Tubulin-Different-Phenotype (%) [7]: 8% | Total Cell Count [7]: 810 | Population Apoptotic (%) [8]: 1% | Population Fragmented Nuclei (%) [8]: 24% | Population Healthy Nuclei (%) [8]: 73% | Population Hoechst High Intensity Objects (%) [8]: 3% | Population Membrane Permeable-Phenotype (%) [8]: 7% | Population Mitochondria Different-Phenotype (%) [8]: 1% | Population Mitotic Cells (%) [8]: 98% | Population Normal (%) [8]: 96% | Population Pyknosed Nuclei (%) [8]: 2% | Population Tubulin-Different-Phenotype (%) [8]: 10% | Total Cell Count [8]: 3237
